Measurements taken from paper PMC6138487 (British Journal of Clinical Pharmacology, 2018).
Marks after values point to notes of the source that are not given here.

Experiments:
Format in all cases: in vivo, human
[1] = Pharmacokinetics of elobixibat; conditions: for C1max / t1(1/2) / C8max / t8(1/2) / C14max / t14(1/2): geometric mean (CV)
Summary of the method: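 Once-daily oral dosing before breakfast for 14 days. Plasma was drawn predose and at 0.5–12 h on Days –1, 1, 8 and 14, plus intermittent days to Day 21. Measured by LC–MS/MS (LLOQ 10.0 pg ml–1). Noncompartmental Cmax and AUC(0–t) on log-transformed values. Accumulation ratios were Day 8/Day 1 and Day 14/Day 1. Sex effect was expressed as back-transformed male/female LSM ratio.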

[2] = test system: patients with chronic constipation; experiment: Bowel functions; conditions: for proportion of patients with first SBM within 24 h: placebo 40.0%
Summary of the method: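 Test compound or placebo orally once daily before breakfast for 14 days. Patients recorded the time of each BM (BM, SBM, complete SBM), Bristol Stool Form Scale, straining (five levels), completeness of evacuation and GI symptoms including discomfort (five levels). Bisacodyl suppository rescue was allowed after ≥72 h without BM with symptoms. Descriptive statistics were used.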

[3] = test system: patients with chronic constipation; experiment: Adverse events, S-test
Summary of the method: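 Crossover study with patients randomized 5:1 to test compound (2.5–20 mg) or placebo. Single oral dose on Day 1, taken 15 min before breakfast or without breakfast, then 6-day washout. The alternative regimen was given on Day 8, followed by 5-day observation. Inpatient Day –2 to Day 14. AE type, severity and incidence recorded with vital signs, ECG and laboratory tests. Dose trend by Cochran–Armitage test.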

[4] = test system: plasma 7α‐hydroxy‐4‐cholesten‐3‐one (C4); experiment: Plasma C4 level, M-test; conditions: Day 8 and Day 14; P < 0.001 except 2.5 mg day^–1
[5] = Day 1, 2.5 mg once daily before breakfast
[6] = Day 1, 5 mg once daily before breakfast
[7] = Day 1, 10 mg once daily before breakfast
[8] = Day 1, 15 mg once daily before breakfast
[9] = Day 1, 20 mg once daily before breakfast
[10] = Day 8, 2.5 mg once daily before breakfast
[11] = Day 8, 5 mg once daily before breakfast
[12] = Day 8, 10 mg once daily before breakfast
[13] = Day 8, 15 mg once daily before breakfast
[14] = Day 8, 20 mg once daily before breakfast
[15] = Day 14, 2.5 mg once daily before breakfast
[16] = Day 14, 5 mg once daily before breakfast
[17] = Day 14, 10 mg once daily before breakfast
[18] = Day 14, 15 mg once daily before breakfast
[19] = Day 14, 20 mg once daily before breakfast
[20] = M-test Day 8, linear mixed effect model
[21] = M-test Day 14, linear mixed effect model
[22] = single dose 2.5 mg, before breakfast (group n=10)
[23] = single dose 2.5 mg, no breakfast (group n=10)
[24] = single dose 5 mg, before breakfast (group n=10)
[25] = single dose 5 mg, no breakfast (group n=10)
[26] = single dose 10 mg, before breakfast (group n=10)
[27] = single dose 10 mg, no breakfast (group n=10)
[28] = single dose 15 mg, before breakfast (group n=10)
[29] = single dose 15 mg, no breakfast (group n=10)
[30] = single dose 20 mg, before breakfast (group n=10)
[31] = single dose 20 mg, no breakfast (group n=9)

## CCCCC1(CCCC)CN(c2ccccc2)c2cc(SC)c(OCC(=O)N[C@@H](C(=O)NCC(=O)O)c3ccccc3)cc2S(=O)(=O)C1 [elobixibat]
[1]; 5 and 15 mg day^–1 dosages (Discussion)
  drug accumulation on multiple administration: slight accumulation
[1]; [5]
  C1max: 98.69 (56.9) pg ml^–1
  t1(1/2): 1.89 (40.9) ^a h
[1]; [6]
  C1max: 164.83 (54.7) pg ml^–1
  t1(1/2): 2.41 (32.7) h
[1]; [7]
  C1max: 284.67 (39.6) ^a pg ml^–1
  t1(1/2): 2.69 (30.7) ^a h
[1]; [8]
  C1max: 468.71 (63.7) pg ml^–1
  t1(1/2): 3.28 (75.7) h
[1]; [9]
  C1max: 932.04 (76.3) pg ml^–1
  t1(1/2): 3.14 (62.4) h
[1]; [10]
  C8max: 99.39 (63.6) pg ml^–1
  t8(1/2): 2.42 (31.2) h
[1]; [11]
  C8max: 139.45 (50.7) pg ml^–1
  t8(1/2): 3.29 (68.9) h
[1]; [12]
  C8max: 283.84 (17.9) pg ml^–1
  t8(1/2): 4.96 (64.1) h
[1]; [13]
  C8max: 388.55 (82.0) pg ml^–1
  t8(1/2): 4.62 (58.2) h
[1]; [14]
  C8max: 581.32 (53.6) pg ml^–1
  t8(1/2): 5.16 (45.2) h
[1]; [15]
  C14max: 82.66 (50.4) pg ml^–1
  t14(1/2): 2.34 (50.8) ^a h
[1]; [16]
  C14max: 165.57 (35.0) pg ml^–1
  t14(1/2): 3.73 (61.0) h
[1]; [17]
  C14max: 236.11 (34.4) pg ml^–1
  t14(1/2): 6.19 (146.0) h
[1]; [18]
  C14max: 383.19 (73.5) pg ml^–1
  t14(1/2): 5.68 (74.9) h
[1]; [19]
  C14max: 953.18 (53.6) pg ml^–1
  t14(1/2): 7.23 (37.5) h
[1]; [20]
  AUC8(0–t), back transformed LSM ratio male/female: 0.9947
  C8max, back transformed LSM ratio male/female: 0.8416
[1]; [21]
  AUC14(0–t), back transformed LSM ratio male/female: 0.9863
  C14max, back transformed LSM ratio male/female: 0.9675
[1]; all dosage groups, 90% CIs of Rac included 1.000
  drug accumulation from Cmax (Rac): No drug accumulation
[1]; multiple administration once daily
  time to steady state of plasma concentration: ≤ 8 days
[2]; 2.5 mg day^–1 (10/10)
  proportion of patients with first SBM within 24 h: 100%
[2]; 5 mg day^–1 (10/10)
  proportion of patients with first SBM within 24 h: 100%
[2]; 10 mg day^–1 (9/9)
  proportion of patients with first SBM within 24 h: 100%
[2]; 15 mg day^–1 (8/9)
  proportion of patients with first SBM within 24 h: 88.9%
[2]; 20 mg day^–1 (10/10)
  proportion of patients with first SBM within 24 h: 100%
[2]; 20 mg day^–1 group
  patients reporting worse abdominal discomfort: 40%
[2]; 5 and 10 mg day^–1 groups
  patients reporting improvement of abdominal discomfort: Nearly half
[2]; M-test
  time to the first SBM compared with placebo: evidently shorter
[2]; M-test Weeks 1 and 2
  changes in SBM frequency from baseline (Week –1): dose‐dependent increases
[3]; [22]
  AEs associated with gastrointestinal disorders, % of patients: (40.0) %
  AEs associated with gastrointestinal disorders, n of patients: 4
  Any AEs, % of patients: (40.0) %
  Any AEs, n of patients: 4
  abdominal distention, % of patients: (20.0) %
  abdominal distention, n of patients: 2
  abdominal pain lower, % of patients: (20.0) %
  abdominal pain lower, n of patients: 2
  diarrhoea, n of patients: 0
[3]; [23]
  AEs associated with gastrointestinal disorders, % of patients: (20.0) %
  AEs associated with gastrointestinal disorders, n of patients: 2
  Any AEs, % of patients: (40.0) %
  Any AEs, n of patients: 4
  abdominal distention, n of patients: 0
  abdominal pain lower, % of patients: (10.0) %
  abdominal pain lower, n of patients: 1
  diarrhoea, n of patients: 0
[3]; [24]
  AEs associated with gastrointestinal disorders, % of patients: (80.0) %
  AEs associated with gastrointestinal disorders, n of patients: 8
  Any AEs, % of patients: (80.0) %
  Any AEs, n of patients: 8
  abdominal distention, n of patients: 0
  abdominal pain lower, % of patients: (40.0) %
  abdominal pain lower, n of patients: 4
  diarrhoea, % of patients: (40.0) %
  diarrhoea, n of patients: 4
[3]; [25]
  AEs associated with gastrointestinal disorders, % of patients: (50.0) %
  AEs associated with gastrointestinal disorders, n of patients: 5
  Any AEs, % of patients: (50.0) %
  Any AEs, n of patients: 5
  abdominal distention, % of patients: (20.0) %
  abdominal distention, n of patients: 2
  abdominal pain lower, % of patients: (20.0) %
  abdominal pain lower, n of patients: 2
  diarrhoea, % of patients: (30.0) %
  diarrhoea, n of patients: 3
[3]; [26]
  AEs associated with gastrointestinal disorders, % of patients: (10.0) %
  AEs associated with gastrointestinal disorders, n of patients: 1
  Any AEs, % of patients: (20.0) %
  Any AEs, n of patients: 2
  abdominal distention, n of patients: 0
  abdominal pain lower, % of patients: (10.0) %
  abdominal pain lower, n of patients: 1
  diarrhoea, n of patients: 0
[3]; [27]
  AEs associated with gastrointestinal disorders, % of patients: (10.0) %
  AEs associated with gastrointestinal disorders, n of patients: 1
  Any AEs, % of patients: (30.0) %
  Any AEs, n of patients: 3
  abdominal distention, n of patients: 0
  abdominal pain lower, % of patients: (10.0) %
  abdominal pain lower, n of patients: 1
  diarrhoea, n of patients: 0
[3]; [28]
  AEs associated with gastrointestinal disorders, % of patients: (60.0) %
  AEs associated with gastrointestinal disorders, n of patients: 6
  Any AEs, % of patients: (60.0) %
  Any AEs, n of patients: 6
  abdominal distention, % of patients: (10.0) %
  abdominal distention, n of patients: 1
  abdominal pain lower, % of patients: (10.0) %
  abdominal pain lower, n of patients: 1
  diarrhoea, % of patients: (50.0) %
  diarrhoea, n of patients: 5
[3]; [29]
  AEs associated with gastrointestinal disorders, % of patients: (100.0) %
  AEs associated with gastrointestinal disorders, n of patients: 10
  Any AEs, % of patients: (100.0) %
  Any AEs, n of patients: 10
  abdominal distention, % of patients: (20.0) %
  abdominal distention, n of patients: 2
  abdominal pain lower, % of patients: (30.0) %
  abdominal pain lower, n of patients: 3
  diarrhoea, % of patients: (70.0) %
  diarrhoea, n of patients: 7
[3]; [30]
  AEs associated with gastrointestinal disorders, % of patients: (30.0) %
  AEs associated with gastrointestinal disorders, n of patients: 3
  Any AEs, % of patients: (40.0) %
  Any AEs, n of patients: 4
  abdominal distention, % of patients: (20.0) %
  abdominal distention, n of patients: 2
  abdominal pain lower, % of patients: (10.0) %
  abdominal pain lower, n of patients: 1
  diarrhoea, n of patients: 0
[3]; [31]
  AEs associated with gastrointestinal disorders, % of patients: (11.1) %
  AEs associated with gastrointestinal disorders, n of patients: 1
  Any AEs, % of patients: (44.4) %
  Any AEs, n of patients: 4
  abdominal distention, % of patients: (11.1) %
  abdominal distention, n of patients: 1
  abdominal pain lower, n of patients: 0
  diarrhoea, n of patients: 0
[4]
  C4 AUEC relative to placebo (ANCOVA): significantly greater
